{"source": "ChEMBL document CHEMBL4732211", "about": "“Multifunctional agents based on benzoxazolone as promising therapeutic drugs for diabetic nephropathy” (Eur J Med Chem, 2021)", "key": {"Rattus norvegicus": {"species": "Rattus norvegicus", "assay": "Selectivity index, ratio of IC50 for Wistar rat kidney ALR1 to IC50 for Wistar rat lens ALR2", "in_short": "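Aldose reductases (ALR2, ALR1) prepared from Wistar rats (200-250 g). NADPH loss followed at 340 nm for 4 min after substrate start, following 10 min preincubation. ALR2: pH 6.2 phosphate, 30 °C, NADPH 0.10 mM, D,L-glyceraldehyde 10 mM. ALR1: pH 7.2, 37 °C, NADPH 0.12 mM, D-glucuronate 20 mM. 0.5% DMSO; non-enzymatic rate subtracted. IC50 from log dose-response with ≥3 concentrations (20-80% inhibition), triplicate.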"}, "Mus musculus [1]": {"system": "Mus musculus", "assay": "Antidiabetic activity in STZ-induced Kunming mouse model of diabetes assessed as reduction in blood glucose level at 80 mg/kg, po administered daily via gavage for 8 weeks and measured at week 8", "type": "functional", "settings": "1344 h"}, "Mus musculus [2]": {"system": "Mus musculus", "assay": "Antidiabetic activity in STZ-induced Kunming mouse model of diabetes assessed as reduction in blood glucose level at 160 mg/kg, po administered daily via gavage for 8 weeks and measured at week 8", "type": "functional", "settings": "1344 h"}, "Mus musculus [3]": {"system": "Mus musculus", "assay": "Antidiabetic activity in STZ-induced Kunming mouse model of diabetes assessed as reduction in blood glucose level at 80 mg/kg, po administered daily via gavage for 8 weeks and measured at week 2", "type": "functional", "settings": "336 h, time 2 weeks"}, "Mus musculus [4]": {"system": "Mus musculus", "assay": "Reno-protective activity in STZ-induced Kunming mouse model of diabetes assessed as urinary total protein excretion at 80 mg/kg, po administered daily via gavage for 8 weeks and measured at week 4 relative to control", "type": "functional", "settings": "time 4 weeks"}, "Mus musculus [5]": {"system": "Mus musculus", "assay": "Antioxidant activity in STZ-induced diabetic Kunming mouse assessed as rise in liver MDA level at 80 mg/kg, po administered QD via gavage for 4 weeks and measured at 6 hrs post-final drug dose relative to normal group", "type": "functional"}, "Mus musculus [6]": {"system": "Mus musculus", "assay": "Reno-protective activity in STZ-induced Kunming mouse model of diabetes assessed as glomerular atrophy and inflammatory cell infiltration at 160 mg/kg, po administered daily via gavage for 8 weeks by H and E staining based histological analysis", "type": "functional, organism-based"}, "[7]": {"molecular_target": "Aldo-keto reductase family 1 member B1 (Rattus norvegicus, UniProt P07943)", "assay": "Inhibition of Wistar rat lens ALR2 assessed as reduction in NADPH oxidation using D,L-glyceraldehyde and NADPH as substrate preincubated for 10 mins followed by substrate addition and measured for 4 mins by spectrophotometric analysis", "type": "tissue-based"}, "Mus musculus [8]": {"system": "Mus musculus", "assay": "Reno-protective activity in STZ-induced Kunming mouse model of diabetes assessed as urinary total protein excretion at 160 mg/kg, po administered daily via gavage for 8 weeks and measured at week 6 relative to control", "type": "functional", "settings": "time 6 weeks"}, "Mus musculus [9]": {"system": "Mus musculus", "assay": "Antidiabetic activity in STZ-induced Kunming mouse model of diabetes assessed as reduction in blood glucose level at 80 to 160 mg/kg, po administered daily via gavage for 8 weeks and measured at 2 to 5 hrs post-last drug dose", "type": "functional, organism-based", "settings": "dose 80-160 mg/kg"}, "Mus musculus [10]": {"system": "Mus musculus", "assay": "Antioxidant activity in STZ-induced diabetic Kunming mouse assessed as rise in liver MDA level at 160 mg/kg, po administered daily via gavage for 8 weeks and measured at 6 hrs post-final drug dose relative to normal group", "type": "functional"}, "Mus musculus [11]": {"system": "Mus musculus", "assay": "Antioxidant activity in STZ-induced diabetic Kunming mouse assessed as increase in SOD level in kidney at 160 mg/kg, po administered daily via gavage for 8 weeks and measured at 6 hrs post-final drug dose", "type": "functional"}, "Mus musculus [12]": {"system": "Mus musculus", "assay": "Antidiabetic activity in STZ-induced Kunming mouse model of diabetes assessed as reduction in blood glucose level at 80 mg/kg, po administered daily via gavage for 8 weeks and measured at week 4", "type": "functional", "settings": "672 h, time 4 weeks"}, "Brain": {"system": "Brain", "assay": "Antioxidant activity in rat brain assessed as inhibition of lipid peroxidation at 50 to 100 uM by TBARS assay", "type": "functional, tissue-based", "settings": "dose 50-100 µM", "in_short": "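Rat brain freshly homogenized in ice-cold saline and centrifuged; supernatant protein measured by Coomassie. Hydroxyl radical-driven lipid peroxidation read as MDA/TBARS with a commercial kit.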"}, "[13]": {"assay": "Inhibition of polyol pathway in STZ-induced Kunming mouse model of diabetes assessed as decrease in sorbitol level in kidney cortex at 80 mg/kg, po administered QD via gavage for 4 weeks and measured at 6 hrs post-final drug dose by fluorospectrophotometric analysis", "type": "functional", "settings": "672 h"}, "HEK-293T": {"system": "HEK-293T", "assay": "Cytotoxicity against human HEK293T cells at 25 to 200 uM measured after 24 hrs by MTT assay", "type": "cell-based", "settings": "dose 25-200 µM", "in_short": "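293T cells seeded at 1×10^5/well and exposed to 25, 50, 100 and 200 for 24 h at 37 °C; viability by MTT kit.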"}, "Mus musculus [14]": {"system": "Mus musculus", "assay": "Reno-protective activity in STZ-induced Kunming mouse model of diabetes assessed as reduction in kidney lesions and appearance of normal structure at 80 to 160 mg/kg, po administered daily via gavage for 8 weeks by H and E staining based histological analysis", "type": "functional, organism-based", "settings": "dose 80-160 mg/kg"}, "Mus musculus [15]": {"system": "Mus musculus", "assay": "Reno-protective activity in STZ-induced Kunming mouse model of diabetes assessed as urinary total protein excretion at 80 mg/kg, po administered daily via gavage for 8 weeks and measured at week 8 relative to control", "type": "functional"}, "Mus musculus [16]": {"system": "Mus musculus", "assay": "Antioxidant activity in STZ-induced diabetic Kunming mouse assessed as increase in GSH level in kidney at 80 mg/kg, po administered QD via gavage for 4 weeks and measured at 6 hrs post-final drug dose by microplate reader analysis", "type": "functional"}, "[17]": {"assay": "Antioxidant activity assessed as DPPH radical scavenging activity at 10 uM after 30 mins by spectrophotometric analysis", "type": "functional", "in_short": "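DPPH in methanol (1 mL, 0.025 mg/mL) plus methanol 1.9 mL and compound in methanol, final 100, 50 and 10 µM; absorbance at 517 nm. Scavenging % = 1 − (A_sample − A_blank)/A_control, where the blank is compound without DPPH. Trolox reference.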"}, "Mus musculus [18]": {"system": "Mus musculus", "assay": "Reno-protective activity in STZ-induced Kunming mouse model of diabetes assessed as urinary total protein excretion at 80 mg/kg, po administered daily via gavage for 8 weeks and measured at week 6 relative to control", "type": "functional", "settings": "time 6 weeks"}, "Mus musculus [19]": {"system": "Mus musculus", "assay": "Antioxidant activity in STZ-induced diabetic Kunming mouse assessed as increase in SOD level in kidney at 80 mg/kg, po administered daily via gavage for 8 weeks and measured at 6 hrs post-final drug dose", "type": "functional"}, "[20]": {"molecular_target": "Aldo-keto reductase family 1 member A1 (Rattus norvegicus, UniProt P51635)", "sequence (P51635 whole entry, looked up)": "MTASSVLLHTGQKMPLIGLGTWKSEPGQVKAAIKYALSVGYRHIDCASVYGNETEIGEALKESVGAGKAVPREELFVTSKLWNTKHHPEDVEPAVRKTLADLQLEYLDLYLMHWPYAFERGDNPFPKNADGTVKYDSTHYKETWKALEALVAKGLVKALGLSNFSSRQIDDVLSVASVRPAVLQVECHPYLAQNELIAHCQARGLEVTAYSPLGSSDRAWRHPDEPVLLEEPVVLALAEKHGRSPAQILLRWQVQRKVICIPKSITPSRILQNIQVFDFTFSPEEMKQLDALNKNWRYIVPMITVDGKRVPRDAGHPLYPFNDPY", "assay": "Inhibition of Wistar rat kidney ALR1 assessed as reduction in NADPH oxidation using sodium D-glucuronate and NADPH as substrate preincubated for 10 mins followed by substrate addition and measured for 4 mins by spectrophotometric analysis", "type": "tissue-based"}, "Mus musculus [21]": {"system": "Mus musculus", "assay": "Reno-protective activity in STZ-induced Kunming mouse model of diabetes assessed as reduction in albumin to creatinine ratio at 160 mg/kg, po administered daily via gavage for 8 weeks", "type": "functional", "settings": "1344 h"}, "Mus musculus [22]": {"system": "Mus musculus", "assay": "Antioxidant activity in STZ-induced diabetic Kunming mouse assessed as reduction in liver MDA level at 160 mg/kg, po administered daily via gavage for 8 weeks and measured at 6 hrs post-final drug dose relative to STZ-treated group", "type": "functional", "settings": "1344 h"}}, "note": "Active and inactive are the calls of the source. The rule behind the calls is not given here.", "data": [{"smiles": "COc1cc(/C=C/c2cccc3c2oc(=O)n3CC(=O)O)ccc1O", "values": [{"measurement": "Ratio IC50", "setting": "Rattus norvegicus", "value": 710}, {"measurement": "inhibition in vivo at 80 mg/kg", "setting": "Mus musculus [1]", "value": 9, "unit": "%"}, {"measurement": "inhibition in vivo at 160 mg/kg", "setting": "Mus musculus [2]", "value": 20, "unit": "%"}, {"measurement": "inhibition in vivo at 80 mg/kg", "setting": "Mus musculus [3]", "value": 18, "unit": "%"}, {"measurement": "Activity", "setting": "Mus musculus [4]", "value": 78, "unit": "%"}, {"measurement": "Activity", "setting": "Mus musculus [5]", "value": 15, "unit": "%"}, {"measurement": "Activity", "setting": "Mus musculus [6]", "value": "inactive"}, {"measurement": "IC50", "setting": "[7]", "value": 6.9, "unit": "nM"}, {"measurement": "Activity", "setting": "Mus musculus [8]", "value": 36, "unit": "%"}, {"measurement": "Activity", "setting": "Mus musculus [9]", "value": "Active"}, {"measurement": "Activity", "setting": "Mus musculus [10]", "value": 39, "unit": "%"}, {"measurement": "Activity", "setting": "Mus musculus [11]", "value": 38, "unit": "%"}, {"measurement": "inhibition in vivo at 80 mg/kg", "setting": "Mus musculus [12]", "value": 24, "unit": "%"}, {"measurement": "Activity", "setting": "Brain", "value": "Active"}, {"measurement": "inhibition in vivo at 80 mg/kg", "setting": "[13]", "value": 24, "unit": "%"}, {"measurement": "Activity", "setting": "HEK-293T", "value": "Non-Toxic"}, {"measurement": "Activity", "setting": "Mus musculus [14]", "value": "Active"}, {"measurement": "Activity", "setting": "Mus musculus [15]", "value": 53, "unit": "%"}, {"measurement": "Activity", "setting": "Mus musculus [16]", "value": 150, "unit": "%"}, {"measurement": "Activity", "setting": "[17]", "value": 22.7, "unit": "%"}, {"measurement": "Activity", "setting": "Mus musculus [18]", "value": 50, "unit": "%"}, {"measurement": "Activity", "setting": "Mus musculus [19]", "value": 177, "unit": "%"}, {"measurement": "IC50", "setting": "[20]", "value": 4.9, "unit": "µM"}, {"measurement": "inhibition in vivo at 160 mg/kg", "setting": "Mus musculus [21]", "value": 79, "unit": "%"}, {"measurement": "inhibition in vivo at 160 mg/kg", "setting": "Mus musculus [22]", "value": 45, "unit": "%"}]}]}
